A selection: hits, their analogues and other compounds. The true share with any hit is near 4.6%.
NCF1 inh: p47phox/p22phox peptide binding inhibitors, primary screen, biochemical, uHTS, NADPH oxidase regulatory subunit; actives 0.53% (n = 220,000); AID 1274, 2008; inhibition, % at 24.7 µM; fluorescence polarization, 2 h;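 active = inhibition above about 30%, limit read from the data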;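 also: 0% = p47phox with labelled peptide and 100% = labelled peptide alone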
Target sequence (P14598 whole entry, looked up): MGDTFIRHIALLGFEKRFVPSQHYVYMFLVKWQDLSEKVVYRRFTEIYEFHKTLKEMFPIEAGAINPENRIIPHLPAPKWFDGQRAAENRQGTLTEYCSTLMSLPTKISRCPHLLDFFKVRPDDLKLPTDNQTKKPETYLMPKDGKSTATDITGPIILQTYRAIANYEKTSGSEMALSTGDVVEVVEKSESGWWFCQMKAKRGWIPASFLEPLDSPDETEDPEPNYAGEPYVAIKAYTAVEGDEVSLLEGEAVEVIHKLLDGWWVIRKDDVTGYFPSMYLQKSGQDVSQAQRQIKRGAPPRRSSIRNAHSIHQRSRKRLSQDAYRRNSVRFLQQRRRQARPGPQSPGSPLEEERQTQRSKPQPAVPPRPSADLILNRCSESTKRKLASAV
Arbovirus anti: antivirals against arbovirus infection, primary screen, cell-based, full library, 10K replicate subset; actives 0.37% (n = 200,000); inhibition, % at 10 µM; arbovirus infection cell-based antiviral screen; in the data active = inhibition above about 30%
Hck Nef HTS: inhibitors of Nef-activated human Hck kinase, primary screen, biochemical, Z-Lyte FRET, 384-well, Hck-YEEI. Recombinant Hck-YEEI plus Nef, Z-Lyte FRET kinase assay. inhibition, % at 20 µM. actives 0.68% (n = 220,000);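 active = Hck-Nef kinase inhibition above about 50%, limit read from the data; inactive = inhibition below that limit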;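 also: 0% = DMSO with Hck plus Nef and 100% = Hck alone without Nef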
Biofilm kill mix: clotrimazole potentiators killing C. albicans biofilm, primary screen, 4-compound mixtures. actives 0.02% (n = 120,000). C. albicans biofilm persisters + clotrimazole, fluorescence viability; primary screen in compound mixtures of four per well. AID 1242, 2008. inhibition, % at 7.6 µM;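 active = inhibition above 30.3% in the primary screen of four-compound pools, then above 30% when the compound was retested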;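 also: compounds exposed to preformed 24 h biofilms for 48 h; 0% = untreated biofilm control and 100% = clotrimazole plus chlorhexidine kill blank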
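Test system: C. albicans CAF4-2 wild-type biofilms; buffer or medium: RPMI/MOPS medium, pH 7.0; schedule: 24 h biofilm formation, then 48 h compound exposure, 37 °C; detection: Alamar Blue fluorescence; measure: percent inhibition of biofilm viability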
RAM inhibit: inhibitors of the yeast RAM network, primary screen, dse1pr::URA3 reporter, 5-FOA selection. inhibition, % at 50 µM. actives 1.8% (n = 190,000). S. cerevisiae dse1pr::URA3 reporter, 5-FOA growth OD615, 2 d; analog-sensitive cbk1-as2 kinase mutant strain. AID 868, 2007;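 active = inhibition above a set limit, 3 SD over mean compound inhibition, cut at about 8.4% in these data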;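 also: 0% = DMSO-only wells with no growth and 100% = 10 µM 1-NA-PP1 full growth; inhibition rescues growth on 5-FOA so higher OD means more RAM inhibition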
WT yeast gro inh: growth inhibition of WT strain, primary screen, mitochondrial fusion inhibitor project, WT and mutant strains, chemical genetic; mitochondrial fusion phenotypic screen; inhibition, % at 10 µM; actives 2.1% (n = 190,000); AID 1362, 2008; in the data active = inhibition above about 58%; tested in S. cerevisiae
Numbers without * were called inactive; nt = not tested or not shown.

SMILES	NCF1 inh	Arbovirus anti	Hck Nef HTS	Biofilm kill mix	RAM inhibit	WT yeast gro inh
COc1ccc(OC)c(-c2cc(C(=O)Nc3cccc(Cl)c3)no2)c1	-13.9	-6.8	0.2	nt	2.2	29.6
Cc1nc(NCc2ccco2)c2c(C)c(C)sc2n1	-4.2	-27.7	2.0	nt	1.2	1.6
COc1ccc(OCCC(=O)OCC(=O)NCCc2ccccc2)cc1	-3.0	7.5	0.6	8.2	1.9	-12.1
O=c1cc(N2CCCCC2)c(-c2ccccc2)nn1Cc1cccc(Cl)c1	0.7	-7.7	0.3	nt	5.3	86.3*
CSc1nnnn1-c1c(C)cccc1C	-5.2	nt	11.9	14.2	nt	nt
Cc1ccccc1N1C(=O)C2ON(c3ccccc3)C(c3ccco3)C2C1=O (centres undefined)	-9.2	nt	11.5	14.3	nt	nt
CC1(c2nnc(-c3ccncc3)o2)CC(c2ccc(F)cc2)=NO1 (centres undefined)	-12.2	nt	31.3	12.3	nt	nt
O=C1/C(=C/c2cccs2)Sc2ccccc21	-1.5	-6.1	5.5	15.0	3.4	13.7
CC(C)(c1ccccc1)c1ccc(OCCCNCCO)cc1	-9.8	-37.2	2.1	nt	-0.2	91.8*
CSc1nc2ccc(NS(=O)(=O)c3ccc4c(c3)OCCO4)cc2s1	-45.8	31.9*	-3.8	nt	0.6	18.0
COC(=O)c1scc2c(=O)cc(C(F)(F)F)[nH]c12	-2.8	nt	-126.4	19.8	nt	nt
Cc1ccc(-c2csc(NC(=O)C3CC=CCC3C(=O)O)c2C(=O)OC(C)C)cc1 (centres undefined)	-14.0	46.9*	-1.6	nt	1.5	2.5
CCCCCc1nc2sc3c(c2c(=O)n1NC(=O)c1ccc([N+](=O)[O-])cc1)CC(C)(C)OC3	-5.2	-11.0	0.4	23.0	2.7	80.1*
Cc1cccc(NC(=O)c2cc3n(n2)C(C(F)(F)F)CC(c2ccc4c(c2)OCO4)N3)c1 (centres undefined)	-6.4	-23.2	2.7	nt	3.4	67.3*
Cc1nc(C)c(C(=O)NCc2ccccc2Cl)o1	-5.5	-4.8	-0.9	nt	-0.1	-15.7
CC(c1cccs1)N(Cc1ccco1)C(=S)Nc1ccccc1Cl (centres undefined)	-5.5	8.1	4.0	18.8	4.4	63.4*
O=C(Nc1ccc(N2CCOCC2)cc1)C1CCCCN1S(=O)(=O)c1ccccc1 (centres undefined)	-17.1	nt	17.7	15.0	nt	nt
CCOC(=O)c1sc(N)c(C(=O)Nc2ccccc2OC)c1C	-3.1	-20.1	28.5	-3.2	3.6	26.5
CC(/C=N/n1c(-c2ccco2)n[nH]c1=S)=C\c1ccccc1	4.1	-3.5	0.8	4.8	3.0	73.4*
Cc1onc(-c2ccccc2Cl)c1C(=O)Nc1nnc(-c2ccc(Br)cc2)s1	-5.8	-0.9	0.1	nt	3.9	68.4*
O=c1[nH]c(-c2ccccc2)nnc1-c1ccccc1	-5.5	nt	5.3	16.9	nt	nt
S=c1[nH]nc(COc2ccccc2)n1/N=C/C(Cl)=C/c1ccccc1	-7.4	-36.6	-0.6	nt	4.5	73.2*
Cc1sc(NC(=O)c2ccco2)c(C(c2ccc(F)cc2)N2CCN(C)CC2)c1C (centres undefined)	-6.4	-27.1	17.9	14.1	-1.0	95.0*
COc1ccc(-c2nnn(CC(=O)N(Cc3ccco3)C(C(=O)NCC3CCCO3)c3ccco3)n2)cc1 (centres undefined)	-4.8	12.9	4.8	-6.4	-1.3	-2.9
CCCN(CCC)CCCNC(=O)CS(=O)Cc1nc(-c2ccc(OC)c(OC)c2)oc1C (centres undefined)	-6.1	3.5	-3.6	nt	1.1	71.0*
SMILES	NCF1 inh	Arbovirus anti	Hck Nef HTS	Biofilm kill mix	RAM inhibit	WT yeast gro inh
COC(=O)c1sc2cc([N+](=O)[O-])cc(SCC(C)C)c2c1N	-10.2	1.2	2.6	10.2	10.9*	-1.0
O=C(NCc1ccccc1)C(=O)NCC1OCCN1C(=O)c1cccs1 (centres undefined)	-0.6	-2.9	4.6	3.5	0.4	-11.2
COc1ccc(S(=O)(=O)N2CCC[C@H]2C(=O)NC2=NCCS2)cc1	9.2	5.9	0.6	nt	-0.4	65.6*
COc1cccc(/C=N/NC(=O)COc2cccc3cccnc23)c1O	-3.4	-23.7	-0.8	6.8	0.4	-2.0
Clc1ccc(OCCSCc2nc3ccccc3[nH]2)cc1	-12.6	-33.2	-2.3	nt	-0.5	79.3*
CNC(=S)NNC(=O)c1cccc(N(C)C)c1	-66.0	-1.4	1.2	12.6	1.3	-0.5
COc1ccccc1OCCn1cc(/C=C(\C#N)C(=O)NCc2cccs2)c2ccccc21	-59.6	-4.8	4.5	19.4	2.7	-9.0
O=C(Nn1c(SCc2cccc([N+](=O)[O-])c2)nc2ccccc2c1=O)c1ccccc1	-3.1	39.0*	3.4	-2.9	4.7	3.6
Cc1ccc(Cn2ncc3c(N4CCN(Cc5ccc(Cl)cc5)CC4)ncnc32)cc1	-4.3	0.4	0.2	nt	-0.1	63.5*
O=c1c2nnn(-c3ccccc3)c2ncn1C/C=C/c1ccccc1	-9.7	3.1	8.8	14.6	2.2	1.7
CC1CCc2nc(NC(=O)CN3CCN(c4ccc(F)cc4)CC3)sc2C1 (centres undefined)	-0.6	-18.9	2.0	nt	0.4	67.1*
CC(C)CCNC(=O)C(C)N(C(=O)c1snc(C(N)=O)c1N)c1cnc2ccccc2c1 (centres undefined)	-5.1	1.1	-1.9	-9.3	-2.5	-0.1
COc1ccc(C2CC(c3ccccc3)=NN2C(=O)CSc2ncn[nH]2)cc1 (centres undefined)	-5.4	13.8	-7.9	-0.3	2.7	-12.5
COCCNC(=O)CSc1nc2scc(-c3ccccc3)c2c(=O)[nH]1	-31.3	nt	-1.1	10.9	nt	nt
CC(C)(C)c1ccc(OCCCNCc2ccccc2)cc1	3.6	-35.1	-34.3	19.3	-1.0	87.0*
COc1cc(/C=C(\C#N)c2nc3c(s2)CCCC3)ccc1O	-45.9	-13.3	-2.1	nt	9.6*	53.4
CC1CCN(c2c([N+](=O)[O-])c(=O)oc3ccccc23)CC1	2.5	1.1	6.5	14.3	1.0	-10.7
C/C(=N\NC(=S)NC1CCCCC1)c1ccc(OC(F)F)cc1OC(F)F	-4.2	-1.1	10.2	21.9	1.4	65.9*
CC1CCCCN1C(=O)Cn1cc(/C=C2/C(=O)Nc3ccccc32)c2ccccc21 (centres undefined)	-23.3	-19.9	1.7	nt	9.4*	95.6*
Cc1ccc(NC(=S)N(Cc2ccc(Br)cc2)Cc2ccc(C(=O)O)cc2)cc1C	-16.8	-11.0	34.1	20.9	3.2	67.5*
COc1ccc(/C=C/C(=O)c2oc3ccc(F)cc3c2C)cc1	-7.0	-2.0	-21.5	4.7	10.7*	0.4
